# High-throughput results from PubChem.
# A selection: hits, their analogues and other compounds. The true share with any hit is near 9.5%.
# M1 antag = M1 muscarinic receptor (rat) antagonism; CHO-M1 cells, Fluo-4 calcium, ACh EC80 antagonist mode; stronger effect = lower value; AID 628; B-score at 10 µM; P08482; 64,000 tested, 3.4% active;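 active = calcium fluorescence response, raw or row-and-column corrected B-score, differing from the plate sample mean either way at a set confidence level, mostly lower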
# HEK293 NFkB inh = inhibitors of the PMA/ionomycin-induced NF-kB reporter in HEK293 cells; AID 465; 62,000 tested, 0.21% active; HEK-293 NF-kB luciferase reporter, luminescence; inhibition, % at 3 µM;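 active = inhibition above the mean of all tested compounds plus 3 SD, cut at about 40% in these data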;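 note: 0% = stimulated DMSO wells and 100% = 10 µM reference inhibitor 5653914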
#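 Material: HEK-293 cells with stable firefly luciferase reporter driven by four HIV NF-kB elements / Also added: PMA plus ionomycin mix as NF-kB-activating stimulus / Compound dosing: 3 µM once, 0.30% DMSO / Times: 1 h pretreatment, 16 h stimulation, 37 °C / Signal: luminescence / Evaluation: per-plate % inhibition versus controls / Benchmarks: DMSO and 10 µM reference inhibitor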
# Jurkat viability = cytotoxicity toward Jurkat cells; inhibition, % at 4 µM; Jurkat E6.1 viability, ATP luminescence, 48 h; 56,000 tested, 1.2% active;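 active = inhibition above the mean inhibition of all tested compounds plus 3 SD, cut at about 28% in these data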
# Htt clearance = mutant huntingtin protein clearance. HeLa Exon1htt(103Q)mCFP, aggregate imaging; zero = plate's median compound well. inhibition, % at 1.5 µM. 47,000 tested, 0.42% active;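 active = inhibition of aggregate fluorescence above about 70%, also judged a hit by eye on the cell image, limit read from the data, passing the limit was not always enough; inconclusive = no rule stated for this call; inactive = not judged a hit on image review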;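 note: cells exposed to compound for three days before fixation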
# M1 agonist = agonists of M1 muscarinic receptor; CHO-M1 cells, Fluo-4 calcium fluorescence, agonist mode; stronger effect = higher value; B-score at 10 µM; 64,000 tested, 3% active; AID 626;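 active = fluorescence rise, raw or as B-score row- and column-corrected plate score, outside the 99.7% band of its plate's samples, either direction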
# D1 mod = D1 dopamine receptor (human) allosteric modulation; HEK293 D1, CRE-luciferase, dopamine EC30 potentiation; actives deviate in either direction; B-score at 10 µM; AID 641; 58,000 tested, 5.9% active; P21728;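 active = luminescence count or its row- and column-corrected plate score outside the 99.7% band of the plate's sample wells, on either side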
# Target sequence (P21728 whole entry, looked up): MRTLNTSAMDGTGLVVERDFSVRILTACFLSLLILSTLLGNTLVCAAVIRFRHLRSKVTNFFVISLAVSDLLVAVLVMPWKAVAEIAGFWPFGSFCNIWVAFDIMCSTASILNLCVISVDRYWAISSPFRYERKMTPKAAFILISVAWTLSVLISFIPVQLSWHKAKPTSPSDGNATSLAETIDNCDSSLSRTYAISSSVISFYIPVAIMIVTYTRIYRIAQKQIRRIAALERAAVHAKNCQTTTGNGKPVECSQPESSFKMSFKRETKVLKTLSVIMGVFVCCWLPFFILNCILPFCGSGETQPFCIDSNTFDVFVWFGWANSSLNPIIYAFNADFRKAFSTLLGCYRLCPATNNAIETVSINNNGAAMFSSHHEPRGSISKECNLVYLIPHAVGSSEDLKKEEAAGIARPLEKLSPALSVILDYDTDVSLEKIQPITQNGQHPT
# D1 PAM confirm = confirmation of human D1 dopamine receptor allosteric modulators. shares compounds with D1 mod. HEK293 D1 CRE-luciferase, dopamine EC30 potentiation; stronger effect = higher value. luminescence at 10 µM. 2,200 tested, 88% active;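 active = luminescence in either of two replicates above the same-plate mean plus 3 SD of the low-dose dopamine control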
# D1 no dopamine = secondary test of D1 modulators: activity without dopamine; shares compounds with D1 mod; HEK293 D1 CRE-luciferase, luminescence, no dopamine; stronger effect = higher value; luminescence at 10 µM; 1,900 tested, 0.8% active; in the data active = luminescence above about 3900
# Isoprot counter = alters isoproterenol CRE-luciferase response in HEK293 cells | shares compounds with D1 mod | HEK293 D1 CRE-luciferase, isoproterenol EC30 counter-screen; stronger effect = higher value | luminescence at 10 µM | 2,200 tested, 63% active | AID 647;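 active = luminescence in either replicate above plate mean of wells with a partly effective reference agonist dose plus 3 SD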;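 note: isoproterenol raises cAMP through native beta-adrenoceptor Gs so signal bypasses D1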
# Starred values were filed as active, the others as inactive; ? = inconclusive; · = not tested or not shown.
SMILES,M1 antag,HEK293 NFkB inh,Jurkat viability,Htt clearance,M1 agonist,D1 mod,D1 PAM confirm,D1 no dopamine,Isoprot counter
Cc1sc(N)nc1-c1cccs1,·,·,·,31,·,·,·,·,·
CCOC(=O)CNC(=O)CSc1nc2cccnc2n1C1CCCCC1,0.82,6,1,-26,0.32,7.6*,13776*,·,3452*
CN1CCN(c2ccc(Cl)cc2NC(=O)c2cccc(S(=O)(=O)N(C)C)c2)CC1,-0.98,11,2,·,-0.051,5.2*,13264*,1580,2544
CCCCn1c(NCCC)nc2c1c(=O)[nH]c(=O)n2C,0.79,14,-1,·,-0.035,5.9*,9640*,1280,2956
CCCCCNC(=O)Cc1cc(=O)[nH]c(=O)[nH]1,·,·,·,64,·,·,·,·,·
COc1ccccc1C(=O)NCCc1nc2ccccc2n1C,0.079,10,·,·,1.5,-0.11,·,·,·
CCOC(=O)c1ccc(Oc2cc(C)nc(SC)n2)cc1,0.77,17,75*,-35,0.97,3*,8484*,1628,2796
COc1ccccc1NC(=O)CSc1ccc2nnc(-c3cccnc3)n2n1,-0.21,24,7,·,-0.25,2.5*,8024,1728,2644
Cc1cccc(-n2c(=O)[nH]c3c(C(N)=O)nc(C(C)C)nc32)c1,0.02,8,0,·,0.36,5.5*,10016*,1376,3232
Cn1c(/C(C#N)=C/C2CC=CCC2)nc2ccccc21 (stereo unspecified),-0.13,8,-3,36,0.57,3.8*,9264*,1596,3096
O=C(Nc1cccc(-c2nnc(-c3ccccc3)o2)c1)c1ccc(Br)o1,0.018,13,-2,-32,1,-0.91,·,·,·
CCOC(=O)CSc1nnc(-c2cccs2)n1-c1ccccc1,0,2,8,-6,-3,0.44,·,·,·
CCCC(=O)OCC(=O)Nc1cc(C(C)(C)C)nn1-c1ccccc1,1.2,4,3,24,0.53,4.7*,6968*,·,2344
CCn1c(SCC(=O)NCC(=O)Nc2ccc(F)cc2)nnc1-c1cccs1,0.43,8,5,56,0.52,3*,4428,1640,2700
O=C1N(CN2CCC3(CC2)OCCO3)c2ccccc2C12OCCCO2,-0.56,13,-7,14,-0.053,-0.84,·,·,·
Cc1cc(C)cc(N2CC(c3nc4ccccc4n3C)CC2=O)c1 (stereo unspecified),0.028,4,0,·,0.19,-0.11,·,·,·
COC(=O)c1cc2c(=O)n3ccccc3nc2n(C(C)C)c1=N,-0.29,10,-7,18,-0.72,2.5,·,·,·
CC(=O)Nc1ccc(NC(=O)CN(C)CCC#N)cc1,·,6,-1,·,·,-0.00013,·,·,·
CCCCOc1ccccc1NC(=O)c1ccco1,-0.11,11,-7,-4,-1,1.3,·,·,·
Fc1ccccc1Cn1nnc2c(-n3ccnc3)ncnc21,-0.38,9,-2,·,0.21,4.5,·,·,·
CCOC(=O)Nc1sc(C)nc1-c1ccccc1,0.7,2,0,-37,-0.66,3.7*,5108,1368,2840
Nc1nc2c3ccccc3nc(Cc3ccccc3)n2n1,-0.64,12,-3,-46,0.38,16*,11064*,1640,3752*
Cc1ccc(Cn2ncc3c(N4CCCC4)ncnc32)cc1,-0.43,3,-3,28,1.1,2.7*,10768*,1564,3888*
CCOC(=O)C1=C(C)NC(=O)NC1c1cn(-c2ccccc2)nc1-c1cccs1 (stereo unspecified),-1.6,14,-2,·,-0.79,2.8*,10976*,1540,3608*
CCOc1ncccc1C(=O)OCC(=O)N1CC(=O)Nc2ccccc21,0.71,9,-7,·,-0.8,-0.48,·,·,·
SMILES,M1 antag,HEK293 NFkB inh,Jurkat viability,Htt clearance,M1 agonist,D1 mod,D1 PAM confirm,D1 no dopamine,Isoprot counter
Cn1c(-c2ccc(F)cc2)cnc1SCC(=O)Nc1ccccc1N1CCOCC1,0.047,-17,0,-14,-0.11,-2.6,·,·,·
CSc1ccc(C2C(C#N)=C(N)N(c3ccccc3)C3=C2C(=O)CCC3)cc1 (stereo unspecified),0,24,·,·,0,2.6*,10676*,1648,2728
Cc1cc(S(=O)(=O)Nc2ccc(N(C)C)cc2)c(C)s1,·,·,·,-41,·,·,·,·,·
OC1CCN(c2c3c(nc4cc(-c5cccc(F)c5)nn24)CCCC3)CC1,0.014,17,·,·,7.1,7.4*,17644*,1772,4964*
CCOC(=O)C(C)Sc1nnc2n1C(C)(C)Cc1ccccc1-2 (stereo unspecified),·,14,-6,·,·,0.29,·,·,·
CCOc1ccc(C2CC(=O)c3c([nH]c(C(=O)OC)c3C)C2)cc1OC (stereo unspecified),-0.15,8,·,·,-0.13,-0.88,·,·,·
Cc1cc(-c2ccccc2)nc2cc(C(N)=O)nn12,-1.3,9,-2,·,0.45,9.4*,9500*,1480,3836*
Cc1nn2c(-c3ccncc3)nnc2c2ccccc12,-0.38,-9,8,-75,1.2,2.7*,6068*,1544,2916*
CCCCOCCCNC(=O)c1cccs1,-0.84,10,3,8,-0.76,0.056,·,·,·
CCC(C)Sc1nc2c([nH]c3ccccc32)c(=O)n1C (stereo unspecified),0.25,7,-4,·,-0.19,5.5*,14100*,1792,2800
CSc1ccc(/C=N/n2c(C)cc(C)cc2=O)cc1,-0.71,-9,0,36,-0.14,-0.85,·,·,·
Clc1ccccc1Cn1nnc2c(N3CCCC3)ncnc21,-0.18,15,-5,·,-0.0084,3.8*,13096*,1612,2972
COC(=O)c1ccccc1NC(=O)C1CC(=O)N(c2ccccc2)C1 (stereo unspecified),0.3,10,0,-18,0.062,0.22,·,·,·
COc1cccc(C(=O)OC(C)CN2CCCC2)c1 (stereo unspecified),-2.3,13,0,·,1,0.43,·,·,·
CC(C)OC(=O)CSc1nc2cccnc2n1C1CCCCC1,0.21,-8,1,-34,0.16,22*,27160*,1608,4904*
